Test results from ChEMBL document CHEMBL5649170, “Sustained microglial depletion with CSF1R inhibitor impairs parenchymal plaque development in an Alzheimer's disease model” (Nat Commun, 2019).

Tests used:
[1] = Drug concentration in 5XFAD mouse plasma at 75 ppm administered as rodent chow starting from 1.5 months and measured after 5 months; format: ADME, cell-free; conditions: route po, time 3.5 months
How it was run: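 WT or 5xFAD mice were fed PLX3397 in AIN-76A chow at 600 ppm or 75 ppm from 1.5 to 5 months of age. Terminal brain and plasma drug concentrations were determined at study end.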

[2] = biological target: Serine/threonine-protein kinase BRSK1 (Homo sapiens, UniProt Q8TDC3); experiment: Inhibition of BRSK1 (unknown origin)
Ephrin type-A receptor 5 = Ephrin type-A receptor 5 (Homo sapiens, UniProt P54756); experiment: Inhibition of EPHA5 (unknown origin)
[3] = biological target: Serine/threonine-protein kinase MARK2 (Homo sapiens, UniProt Q7KZI7); experiment: Inhibition of MARK2 (unknown origin)
[4] = Effect on Ctsz gene expression in wild type mouse thalamus at 1200 ppm administered as rodent chow starting from 1.5 months and measured after 7 months by RNA-Seq analysis (reference value: 13.234 to 17.920 RPKM); format: functional; conditions: route po, time 5.5 months, 4015 h
[5] = Effect on C1qa gene expression in wild type mouse cortex at 1200 ppm administered as rodent chow starting from 1.5 months and measured after 7 months by RNA-Seq analysis (reference value: 16.071 to 20.526 RPKM); format: functional; conditions: route po, time 5.5 months, 4015 h
How it was run: (§1)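 WT and 5xFAD mice were treated with 1200 ppm PLX5622 chow or control chow from 1.5 to 7 months of age. Brains were microdissected into cortex, hippocampus and thalamus, and RNA was extracted from tissue powder. Whole-transcriptome RNA-Seq libraries were sequenced, with n = 4 per group per region (48 samples).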

[6] = Effect on Itgax gene expression in 5XFAD mouse cortex at 1200 ppm administered as rodent chow starting from 1.5 months and measured after 7 months by RNA-Seq analysis (reference value: 1.746 to 3.999 RPKM); format: functional; conditions: route po, time 5.5 months, 4015 h
[7] = biological target: Platelet-derived growth factor receptor beta (Homo sapiens, UniProt P09619); experiment: Inhibition of PDGFRB (unknown origin)
[8] = biological target: G protein-coupled receptor kinase 5 (Homo sapiens, UniProt P34947); experiment: Inhibition of GRK5 (unknown origin)
[9] = biological target: Tyrosine-protein kinase Fgr (Homo sapiens, UniProt P09769); experiment: Inhibition of FGR (unknown origin)
Mus musculus [10] = experiment: Antialzheimer activity in 5XFAD mouse assessed as number of S100bteta positive cells per FOV in somatosensory cortex at 1200 ppm administered as rodent chow for 10 to 24 weeks by immunolabelling based confocal microscopic analysis (reference value: 283 to 357); format: functional; conditions: route po, time 10-24 weeks
[11] = Toxicity in wildtype mouse assessed as average speed at 1200 ppm administered as rodent chow for 10 to 24 weeks by Open field test (reference value: 0.044 to 0.09 meter/s); conditions: in vivo, po, time 10-24 weeks
[12] = Effect on Clec7a gene expression in wild type mouse cortex at 1200 ppm administered as rodent chow starting from 1.5 months and measured after 7 months by RNA-Seq analysis (reference value: 0 to 0.413 RPKM); format: functional; conditions: route po, time 5.5 months, 4015 h; how it was run: as §1
Ephrin type-B receptor 2 = Ephrin type-B receptor 2 (Homo sapiens, UniProt P29323); experiment: Inhibition of EPHB2 (unknown origin)
[13] = Effect on Nrg3 gene expression in wildtype mouse hippocampus assessed as percent change in Reads Per kilo base per Million mapped reads at 1200 ppm administered as rodent chow starting from 1.5 months and measured after 7 months by RNA-Seq analysis (reference value: 84.058 to 111.732 %); format: functional; conditions: route po, time 5.5 months, 4015 h
[14] = Effect on Scn1b gene expression in wildtype mouse hippocampus assessed as percent change in Reads Per kilo base per Million mapped reads at 1200 ppm administered as rodent chow starting from 1.5 months and measured after 7 months by RNA-Seq analysis (reference value: 86.853 to […]); format: functional; conditions: route po, time 5.5 months, 4015 h
Mus musculus [15] = experiment: Antialzheimer activity in wildtype mouse assessed as number of Iba positive cells per FOV in thalamus at 1200 ppm administered as rodent chow starting from 1.5 months and measured after 4 months (reference value: 232 to 320); format: functional; conditions: route po, time 2.5 months, 1825 h
[16] = Prevention of Zfp286 gene downregulation in 5XFAD mouse hippocampus assessed as percent change in Reads Per kilo base per Million mapped reads at 1200 ppm administered as rodent chow starting from 1.5 months and measured after 7 months by RNA-Seq analysis (reference value: 71.833 to 84.581 %); format: functional; conditions: route po, time 5.5 months, 4015 h
[17] = Effect on ccl6 gene expression in wild type mouse hippocampus at 1200 ppm administered as rodent chow starting from 1.5 months and measured after 7 months by RNA-Seq analysis (reference value: 0.451 to 0.597 RPKM); format: functional; conditions: route po, time 5.5 months, 4015 h
Mus musculus [18] = experiment: Antialzheimer activity in 5XFAD mouse assessed as ApoE immunoreactivity by measuring ApoE intensity of plaque core in thalamus at 1200 ppm administered as rodent chow starting from 1.5 months and measured after 7 months by immunolabeling based confocal microscopic analysis (reference value: 6.13 to 122.68 a.u.); format: functional; conditions: route po, time 5.5 months, 4015 h
[19] = AUC (0 to infinity) in dog at 45 mg/kg, po administered as single dose via gavage; format: ADME, organism-based, Canis lupus familiaris; conditions: in vivo
[20] = Effect on Siglech gene expression in 5XFAD mouse thalamus at 1200 ppm administered as rodent chow starting from 1.5 months and measured after 7 months by RNA-Seq analysis (reference value: 4.466 to 6.336 RPKM); format: functional; conditions: route po, time 5.5 months, 4015 h
[21] = Inhibition of CDK2/CyclinA (unknown origin); set-up: species or system Homo sapiens
[22] = Prevention of Rnf217 gene downregulation in 5XFAD mouse hippocampus assessed as percent change in Reads Per kilo base per Million mapped reads at 1200 ppm administered as rodent chow starting from 1.5 months and measured after 7 months by RNA-Seq analysis (reference value: 66.726 to 80.840 %); format: functional; conditions: route po, time 5.5 months, 4015 h
[23] = Clearance in mouse at 1.92 mg/kg, iv administered as single dose; format: ADME, organism-based; conditions: in vivo
[24] = Effect on Cst7 gene expression in wild type mouse thalamus at 1200 ppm administered as rodent chow starting from 1.5 months and measured after 7 months by RNA-Seq analysis (reference value: 0 to 1.803 RPKM); format: functional; conditions: route po, time 5.5 months, 4015 h
[25] = biological target: Cyclin-dependent kinase 1/cyclin B1 (Homo sapiens, UniProt P06493); experiment: Inhibition of CDK1/CyclinB (unknown origin); format: protein-complex assay
Mus musculus [26] = experiment: Antialzheimer activity in 5XFAD mouse assessed as time spent in closed arm at 1200 ppm administered as rodent chow for 10 to 24 weeks by Elevated plus maze test (reference value: 76.2 to 206.2 sec); format: functional; conditions: route po, time 10-24 weeks
[27] = Toxicity in wildtype mouse assessed as time spent in closed arm at 1200 ppm administered as rodent chow for 10 to 24 weeks by Elevated plus maze test (reference value: 73.3 to 220.6 sec); conditions: in vivo, po, time 10-24 weeks

Sequence of Ephrin type-B receptor 2 (P29323 whole entry): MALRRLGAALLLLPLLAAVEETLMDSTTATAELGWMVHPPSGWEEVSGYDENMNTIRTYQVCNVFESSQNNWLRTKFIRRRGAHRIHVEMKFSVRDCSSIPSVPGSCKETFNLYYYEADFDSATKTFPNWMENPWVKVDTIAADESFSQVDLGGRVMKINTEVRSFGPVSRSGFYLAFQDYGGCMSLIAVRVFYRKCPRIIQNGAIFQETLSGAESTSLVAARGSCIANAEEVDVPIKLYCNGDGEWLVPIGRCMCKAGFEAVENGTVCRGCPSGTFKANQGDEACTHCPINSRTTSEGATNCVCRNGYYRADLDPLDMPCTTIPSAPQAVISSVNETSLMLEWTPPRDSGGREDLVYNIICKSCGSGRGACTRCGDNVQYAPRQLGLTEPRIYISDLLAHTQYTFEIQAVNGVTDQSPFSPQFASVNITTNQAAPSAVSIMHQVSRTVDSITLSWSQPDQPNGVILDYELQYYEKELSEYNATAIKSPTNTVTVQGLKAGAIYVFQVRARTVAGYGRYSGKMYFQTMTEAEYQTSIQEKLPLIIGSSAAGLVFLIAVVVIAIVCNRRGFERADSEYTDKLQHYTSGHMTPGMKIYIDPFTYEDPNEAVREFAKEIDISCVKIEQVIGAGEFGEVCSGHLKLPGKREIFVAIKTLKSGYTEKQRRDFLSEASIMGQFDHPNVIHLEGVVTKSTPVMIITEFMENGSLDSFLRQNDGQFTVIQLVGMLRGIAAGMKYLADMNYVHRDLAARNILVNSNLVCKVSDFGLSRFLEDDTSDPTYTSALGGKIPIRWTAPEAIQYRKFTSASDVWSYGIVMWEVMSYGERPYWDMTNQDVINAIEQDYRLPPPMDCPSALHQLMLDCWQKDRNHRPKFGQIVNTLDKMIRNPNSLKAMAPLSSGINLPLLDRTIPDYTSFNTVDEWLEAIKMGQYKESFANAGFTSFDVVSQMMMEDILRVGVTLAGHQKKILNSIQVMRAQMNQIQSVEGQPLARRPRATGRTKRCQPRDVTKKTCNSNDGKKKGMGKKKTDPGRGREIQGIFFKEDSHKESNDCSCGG
Sequence of Ephrin type-A receptor 5 (P54756 whole entry): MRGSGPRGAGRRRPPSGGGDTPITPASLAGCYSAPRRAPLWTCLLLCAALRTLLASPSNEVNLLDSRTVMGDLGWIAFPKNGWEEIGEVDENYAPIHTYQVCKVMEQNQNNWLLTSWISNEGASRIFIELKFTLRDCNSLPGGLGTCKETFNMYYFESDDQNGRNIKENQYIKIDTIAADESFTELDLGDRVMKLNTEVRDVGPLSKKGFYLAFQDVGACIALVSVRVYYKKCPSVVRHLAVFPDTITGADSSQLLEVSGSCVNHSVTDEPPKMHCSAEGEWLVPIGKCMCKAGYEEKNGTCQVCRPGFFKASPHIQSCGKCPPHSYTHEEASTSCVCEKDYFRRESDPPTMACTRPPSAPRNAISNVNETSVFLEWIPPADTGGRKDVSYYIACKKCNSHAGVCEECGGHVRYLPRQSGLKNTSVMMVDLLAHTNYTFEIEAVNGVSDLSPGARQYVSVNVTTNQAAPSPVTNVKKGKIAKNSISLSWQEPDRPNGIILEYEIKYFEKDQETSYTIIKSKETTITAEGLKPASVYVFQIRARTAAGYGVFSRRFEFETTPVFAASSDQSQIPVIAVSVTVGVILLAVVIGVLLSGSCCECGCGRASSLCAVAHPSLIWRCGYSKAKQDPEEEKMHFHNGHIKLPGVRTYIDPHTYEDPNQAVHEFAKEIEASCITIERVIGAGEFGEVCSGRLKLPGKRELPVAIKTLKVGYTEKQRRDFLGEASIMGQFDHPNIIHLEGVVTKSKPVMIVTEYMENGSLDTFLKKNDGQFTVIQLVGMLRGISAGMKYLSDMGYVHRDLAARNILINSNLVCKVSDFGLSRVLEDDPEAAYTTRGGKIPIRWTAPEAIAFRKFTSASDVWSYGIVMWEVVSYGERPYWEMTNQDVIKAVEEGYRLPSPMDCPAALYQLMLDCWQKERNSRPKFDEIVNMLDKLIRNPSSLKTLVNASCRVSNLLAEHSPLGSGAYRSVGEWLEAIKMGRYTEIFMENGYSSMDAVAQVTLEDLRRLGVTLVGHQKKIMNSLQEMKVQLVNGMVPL
Sequence of Platelet-derived growth factor receptor beta (P09619 whole entry): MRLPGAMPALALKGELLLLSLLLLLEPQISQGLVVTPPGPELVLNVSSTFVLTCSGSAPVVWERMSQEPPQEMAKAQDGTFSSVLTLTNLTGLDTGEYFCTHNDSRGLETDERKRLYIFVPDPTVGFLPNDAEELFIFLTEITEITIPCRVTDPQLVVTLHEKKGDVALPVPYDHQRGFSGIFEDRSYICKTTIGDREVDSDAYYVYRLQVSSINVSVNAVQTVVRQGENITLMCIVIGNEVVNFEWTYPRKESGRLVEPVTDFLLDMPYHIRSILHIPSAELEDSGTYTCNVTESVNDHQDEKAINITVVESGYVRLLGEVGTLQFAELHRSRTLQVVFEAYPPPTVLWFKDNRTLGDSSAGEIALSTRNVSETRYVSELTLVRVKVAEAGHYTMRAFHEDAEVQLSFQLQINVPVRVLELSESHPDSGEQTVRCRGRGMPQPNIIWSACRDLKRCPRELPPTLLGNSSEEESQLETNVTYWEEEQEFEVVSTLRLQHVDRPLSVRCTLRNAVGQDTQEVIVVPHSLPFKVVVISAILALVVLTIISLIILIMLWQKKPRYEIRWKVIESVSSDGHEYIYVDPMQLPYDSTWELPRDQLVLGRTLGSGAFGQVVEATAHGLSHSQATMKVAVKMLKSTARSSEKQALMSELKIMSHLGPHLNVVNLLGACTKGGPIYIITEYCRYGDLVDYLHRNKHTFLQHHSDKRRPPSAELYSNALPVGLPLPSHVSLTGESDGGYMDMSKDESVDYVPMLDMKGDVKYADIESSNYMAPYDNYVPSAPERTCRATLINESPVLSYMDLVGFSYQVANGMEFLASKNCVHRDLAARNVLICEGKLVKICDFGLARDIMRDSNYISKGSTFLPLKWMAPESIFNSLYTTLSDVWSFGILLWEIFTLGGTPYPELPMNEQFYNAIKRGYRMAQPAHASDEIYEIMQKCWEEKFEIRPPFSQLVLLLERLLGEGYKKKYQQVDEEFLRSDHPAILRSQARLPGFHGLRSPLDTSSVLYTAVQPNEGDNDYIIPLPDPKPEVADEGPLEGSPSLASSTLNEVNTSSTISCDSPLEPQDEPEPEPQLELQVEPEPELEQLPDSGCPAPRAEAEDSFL
Sequence of G protein-coupled receptor kinase 5 (P34947 whole entry): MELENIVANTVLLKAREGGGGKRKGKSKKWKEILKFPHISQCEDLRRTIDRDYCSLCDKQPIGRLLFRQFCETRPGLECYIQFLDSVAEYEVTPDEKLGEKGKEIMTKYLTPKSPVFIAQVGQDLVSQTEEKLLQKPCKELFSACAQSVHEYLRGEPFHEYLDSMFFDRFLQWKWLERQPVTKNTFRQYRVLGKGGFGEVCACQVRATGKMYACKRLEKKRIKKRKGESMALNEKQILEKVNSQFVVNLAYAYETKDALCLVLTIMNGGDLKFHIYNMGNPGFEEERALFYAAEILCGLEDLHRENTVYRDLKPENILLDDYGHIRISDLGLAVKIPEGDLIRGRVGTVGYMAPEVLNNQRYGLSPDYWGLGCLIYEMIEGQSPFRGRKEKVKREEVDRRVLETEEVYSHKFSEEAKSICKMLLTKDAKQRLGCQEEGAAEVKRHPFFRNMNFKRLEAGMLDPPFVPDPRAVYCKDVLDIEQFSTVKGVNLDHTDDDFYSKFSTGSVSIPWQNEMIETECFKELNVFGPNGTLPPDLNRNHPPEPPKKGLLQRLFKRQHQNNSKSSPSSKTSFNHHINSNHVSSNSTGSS
Sequence of Cyclin-dependent kinase 1/cyclin B1 (P06493 whole entry): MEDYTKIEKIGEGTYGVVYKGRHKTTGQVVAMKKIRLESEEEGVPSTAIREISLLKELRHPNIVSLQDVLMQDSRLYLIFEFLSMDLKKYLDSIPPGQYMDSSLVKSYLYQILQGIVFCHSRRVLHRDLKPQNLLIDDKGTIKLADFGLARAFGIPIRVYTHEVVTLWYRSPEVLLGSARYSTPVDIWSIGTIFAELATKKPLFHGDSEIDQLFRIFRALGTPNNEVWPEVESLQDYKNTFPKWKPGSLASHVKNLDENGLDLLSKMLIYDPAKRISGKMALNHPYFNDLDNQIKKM
Sequence of Cyclin-dependent kinase 1/cyclin B1 (P14635 whole entry, further chain): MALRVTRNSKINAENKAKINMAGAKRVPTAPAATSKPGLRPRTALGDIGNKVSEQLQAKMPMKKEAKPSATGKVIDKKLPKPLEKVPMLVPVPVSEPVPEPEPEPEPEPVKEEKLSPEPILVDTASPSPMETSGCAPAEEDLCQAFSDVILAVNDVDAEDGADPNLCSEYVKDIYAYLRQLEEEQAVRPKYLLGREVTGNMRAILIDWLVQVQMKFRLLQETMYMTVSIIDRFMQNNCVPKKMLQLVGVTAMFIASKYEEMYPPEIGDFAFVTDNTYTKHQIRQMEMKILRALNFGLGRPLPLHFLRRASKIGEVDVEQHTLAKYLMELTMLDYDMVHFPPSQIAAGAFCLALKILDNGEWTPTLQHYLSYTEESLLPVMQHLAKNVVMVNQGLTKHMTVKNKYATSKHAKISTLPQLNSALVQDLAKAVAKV
Sequence of Tyrosine-protein kinase Fgr (P09769 whole entry): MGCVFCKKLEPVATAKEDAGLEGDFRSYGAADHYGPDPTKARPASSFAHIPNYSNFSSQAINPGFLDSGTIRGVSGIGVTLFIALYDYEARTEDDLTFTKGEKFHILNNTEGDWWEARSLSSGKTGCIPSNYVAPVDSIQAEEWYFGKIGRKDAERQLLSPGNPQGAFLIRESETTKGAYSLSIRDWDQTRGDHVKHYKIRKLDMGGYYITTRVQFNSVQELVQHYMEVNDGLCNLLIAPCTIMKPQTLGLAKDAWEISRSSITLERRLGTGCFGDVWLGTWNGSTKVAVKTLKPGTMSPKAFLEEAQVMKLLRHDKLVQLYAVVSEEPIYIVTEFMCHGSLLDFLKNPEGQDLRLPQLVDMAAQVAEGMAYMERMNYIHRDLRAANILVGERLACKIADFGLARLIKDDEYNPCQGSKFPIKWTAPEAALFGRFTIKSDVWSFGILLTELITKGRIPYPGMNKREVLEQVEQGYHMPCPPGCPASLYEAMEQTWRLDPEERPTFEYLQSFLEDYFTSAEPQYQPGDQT

Structure (SMILES): FC(F)(F)c1ccc(CNc2ccc(Cc3c[nH]c4ncc(Cl)cc34)cn2)cn1 [PEXIDARTINIB]
- concentration at 2555 h [1]: 15 µM

Structure (SMILES): COc1ncc(F)cc1CNc1ccc(Cc2c[nH]c3ncc(C)cc23)c(F)n1 [PLX-5622]
- IC50 [2]: > 1000 nM
- IC50 (Ephrin type-A receptor 5): > 1000 nM
- IC50 [3]: > 1000 nM
- Activity [4]: 11.055 RPKM
- Activity [5]: 0 RPKM
- Activity [6]: 0.086 RPKM
- IC50 [7]: > 1000 nM
- IC50 [8]: > 1000 nM
- IC50 [9]: > 1000 nM
- Activity (Mus musculus [10]): 307
- Activity [11]: 0.03 meter/s
- Activity [12]: 0 RPKM
- IC50 (Ephrin type-B receptor 2): > 1000 nM
- Activity [13]: 59.872%
- Activity [14]: 83.818%
- Activity (Mus musculus [15]): 0
- Activity [16]: 91.857%
- Activity [17]: 0 RPKM
- Flu intensity (Mus musculus [18]): 0.77 a.u.
- AUC(0-inf) [19]: 96500 ng·h/mL
- Activity [20]: 0 RPKM
- IC50 [21]: > 1000 nM
- Activity [22]: 95.371%
- clearance [23]: 2.1 mL/min/kg
- Activity [24]: 0 RPKM
- IC50 [25]: > 1000 nM
- Time (Mus musculus [26]): 30.9 s
- Time [27]: 90.5 s
